Assay results from ChEMBL document CHEMBL4334465, “SAR Studies on Aromatic Acylhydrazone-Based Inhibitors of Fungal Sphingolipid Synthesis as Next-Generation Antifungal Agents” (J Med Chem, 2019).
Values after ≈ are worked out from the molar mass of the structure shown. Active and inactive are the calls of the source. The calls are words filed in the database; no cut-off is given here.

Columns and labels:
[1] = tested on: J774; experiment: Inhibition of glucosylceramide synthesis in mouse J774 cells in presence of [3H]palmitate; assay type: cell-based
[2] = tested on: Cryptococcus neoformans; experiment: Inhibition of glucosylceramide synthesis in Cryptococcus neoformans H99 in presence of [3H]palmitate; assay type: functional, organism-based; settings: var grubii H99
[3] = tested on: Cryptococcus neoformans; experiment: Antifungal activity against Cryptococcus neoformans H99 infected in CBA/J mouse assessed as increase in survival at 1.2 mg/kg, ip; assay type: functional, organism-based; settings: var grubii H99
[4] = tested on: Pichia kudriavzevii; experiment: Antifungal activity against fluconazole-resistant Candida krusei assessed as FICI in presence of voriconazole; assay type: functional
In short: (§1)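 Checkerboard in 96-well plate. Test compound diluted 16 to 0.015 μg/mL (11 dilutions) against the partner drug in seven dilutions: fluconazole 12 to 0.19 μg/mL, caspofungin, itraconazole or voriconazole 8 to 0.007 μg/mL. Fractional inhibitory concentration index (FICI) calculated from the combinations.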

[5] = tested on: Cryptococcus neoformans; experiment: Fungicidal activity against Cryptococcus neoformans H99 measured after 72 hrs by time-kill assay; assay type: functional, var grubii H99
In short: (§2)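 Overnight C. neoformans washed in PBS and resuspended in HEPES-buffered YNB, pH 7.4. 2 × 10⁴ cells exposed to a range of drug concentrations in 10 mL with 0.5% DMSO final, at 37°C, 5% CO₂, shaking at 200 rpm. Aliquots sampled over 96 h, diluted and plated on YPD; CFU counted after 48 h at 30°C.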

[6] = tested on: Candida albicans; experiment: Antifungal activity against Candida albicans measured after 24 to 72 hrs; assay type: functional
In short: (§3)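 Modified CLSI broth microdilution with inoculum per M27A3. Compounds were serially diluted 32 to 0.03 μg/mL. Media: C. neoformans in HEPES-buffered YNB without amino acids (pH 7.0, 2% glucose); Candida strains in YNB without ammonium sulfate or amino acids plus 1% asparagine (pH 7.0, 2% glucose); A. fumigatus in RPMI (pH 7.0, 2% glucose).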

[7] = tested on: Aspergillus fumigatus; experiment: Antifungal activity against Aspergillus fumigatus assessed as FICI in presence of voriconazole; assay type: functional
In short: (§4)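 Checkerboard combination scored by fractional inhibitory concentration index. Acylhydrazone serially diluted 16 to 0.015 μg/mL (11 dilutions). Partner drug in seven dilutions: fluconazole 12 to 0.19 μg/mL, amphotericin B 5 to 0.078 μg/mL, caspofungin, itraconazole or voriconazole 8 to 0.007 μg/mL.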

[8] = tested on: Pichia kudriavzevii; experiment: Antifungal activity against Candida krusei 6258 assessed as FICI in presence of fluconazole; assay type: functional; in short: as §4
[9] = tested on: Candida albicans; experiment: Antifungal activity against Candida albicans assessed as FICI in presence of itraconazole; assay type: functional; in short: as §4
[10] = tested on: Cryptococcus neoformans; experiment: Antifungal activity against Cryptococcus neoformans H99 assessed as FICI in presence of fluconazole; assay type: functional, var grubii H99; in short: as §4
[11] = tested on: [Candida] auris; experiment: Antifungal activity against Candida auris assessed as FICI in presence of fluconazole; assay type: functional, Candidozyma auris; in short: as §4
[12] = tested on: Candida albicans; experiment: Antifungal activity against Candida albicans assessed as FICI in presence of fluconazole; assay type: functional; in short: as §4
[13] = tested on: Pichia kudriavzevii; experiment: Antifungal activity against Candida krusei measured after 24 to 72 hrs; assay type: functional
In short: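 MIC by modified CLSI broth microdilution. Candida strains grown in YNB without ammonium sulfate or amino acids with 1% asparagine, pH 7.0, 2% glucose. Inoculum per CLSI M27A3. Compound serially diluted 32 to 0.03 μg/mL. Incubation 37°C, 5% CO₂, 24–72 h, then OD450. MIC80 taken as the lowest concentration giving 80% growth inhibition versus untreated control.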

[14] = tested on: Aspergillus fumigatus; experiment: Antifungal activity against Aspergillus fumigatus assessed as FICI in presence of fluconazole; assay type: functional; in short: as §4
[15] = tested on: Candida albicans; experiment: Antifungal activity against Candida albicans assessed as FICI in presence of caspofungin; assay type: functional; in short: as §4
[16] = tested on: Candida parapsilosis; experiment: Antifungal activity against Candida parapsilosis assessed as FICI in presence of itraconazole; assay type: functional; in short: as §4
[17] = tested on: Pichia kudriavzevii; experiment: Antifungal activity against Candida krusei 6258 assessed as FICI in presence of caspofungin; assay type: functional; in short: as §4
[18] = tested on: HepG2; experiment: Cytotoxicity against human HepG2 cells after 24 to 48 hrs by MTT assay; assay type: functional; settings: read-out: LD50 (the source's name)
In short: (§5)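 A549 and HepG2 kept in DMEM with 10% FBS and 1% pen-strep. At passage 7, seeded at 10⁵ cells/well and allowed to adhere 14 h. Compound added at 0.03–128 μg/mL, untreated wells as controls. Incubation 37°C, 5% CO₂ for 24 or 48 h. MTT (5 mg/mL in PBS) added for 4 h, formazan dissolved in DMSO, OD570.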

[19] = tested on: Cryptococcus neoformans; experiment: Antifungal activity against Cryptococcus neoformans H99 assessed as FICI in presence of amphotericin B; assay type: functional, var grubii H99; in short: as §4
[20] = tested on: Pichia kudriavzevii; experiment: Antifungal activity against Candida krusei 6258 assessed as FICI in presence of itraconazole; assay type: functional; in short: as §4
[21] = tested on: Cryptococcus neoformans; experiment: Antifungal activity against Cryptococcus neoformans H99 assessed as FICI in presence of voriconazole; assay type: functional, var grubii H99; in short: as §4
[22] = tested on: Cryptococcus neoformans; experiment: Antifungal activity against Cryptococcus neoformans H99 measured after 24 to 72 hrs; assay type: functional; settings: var grubii H99; in short: as §3
[23] = tested on: Candida parapsilosis; experiment: Antifungal activity against Candida parapsilosis measured after 24 to 72 hrs; assay type: functional; settings: Lodderomyces parapsilosis; in short: as §3
[24] = tested on: A549; experiment: Cytotoxicity against human A549 cells after 24 to 48 hrs by MTT assay; assay type: functional; settings: read-out: LD50 (the source's name); in short: as §5
[25] = tested on: [Candida] auris; experiment: Antifungal activity against Candida auris measured after 24 to 72 hrs; assay type: functional; settings: Candidozyma auris; in short: as §3
[26] = tested on: Pichia kudriavzevii; experiment: Antifungal activity against Candida krusei 6258 assessed as FICI in presence of voriconazole; assay type: functional; in short: as §4
[27] = tested on: Aspergillus fumigatus; experiment: Antifungal activity against Aspergillus fumigatus measured after 24 to 72 hrs; assay type: functional; in short: as §3
[28] = tested on: [Candida] auris; experiment: Antifungal activity against Candida auris assessed as FICI in presence of itraconazole; assay type: functional, Candidozyma auris; in short: as §4
[29] = tested on: Candida parapsilosis; experiment: Antifungal activity against Candida parapsilosis assessed as FICI in presence of voriconazole; assay type: functional; in short: as §4
[30] = tested on: Aspergillus fumigatus; experiment: Antifungal activity against Aspergillus fumigatus assessed as FICI in presence of itraconazole; assay type: functional; in short: as §4
[31] = tested on: Cryptococcus neoformans; experiment: Antifungal activity against Cryptococcus neoformans H99 assessed as FICI in presence of itraconazole; assay type: functional, var grubii H99; in short: as §4
[32] = Selectivity index, ratio of LD50 for human HepG2 cells to MIC80 for Cryptococcus neoformans H99; assay type: toxicity; settings: read-out: Selectivity Index
In short: (§6)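 SI = LD₅₀/MIC₈₀. Cytotoxicity: A549 or HepG2 cells (DMEM, 10% FBS, passage 7, 10⁵ cells/well) adhered 14 h, then exposed to 0.03–128 μg/mL for 24 or 48 h at 37°C, 5% CO₂; MTT 4 h, formazan dissolved in DMSO, read at 570 nm. MIC₈₀ against C. neoformans from broth microdilution in HEPES-buffered YNB, pH 7.0.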

[33] = tested on: Candida parapsilosis; experiment: Antifungal activity against Candida parapsilosis assessed as FICI in presence of fluconazole; assay type: functional; in short: as §4
[34] = Selectivity index, ratio of LD50 for human A549 cells to MIC80 for Cryptococcus neoformans H99; assay type: toxicity; settings: read-out: Selectivity Index; in short: as §6
[35] = tested on: Pichia kudriavzevii; experiment: Antifungal activity against fluconazole-resistant Candida krusei assessed as FICI in presence of caspofungin; assay type: functional; in short: as §1
[36] = tested on: [Candida] auris; experiment: Antifungal activity against Candida auris assessed as FICI in presence of caspofungin; assay type: functional, Candidozyma auris; in short: as §4
[37] = tested on: [Candida] auris; experiment: Antifungal activity against Candida auris assessed as FICI in presence of voriconazole; assay type: functional, Candidozyma auris; in short: as §4
[38] = tested on: Candida albicans; experiment: Antifungal activity against Candida albicans assessed as FICI in presence of voriconazole; assay type: functional; in short: as §4
[39] = tested on: Pichia kudriavzevii; experiment: Antifungal activity against fluconazole-resistant Candida krusei assessed as FICI in presence of itraconazole; assay type: functional; in short: as §1
[40] = tested on: Pichia kudriavzevii; experiment: Antifungal activity against fluconazole-resistant Candida krusei assessed as FICI in presence of fluconazole; assay type: functional; in short: as §1
[41] = tested on: Candida parapsilosis; experiment: Antifungal activity against Candida parapsilosis assessed as FICI in presence of caspofungin; assay type: functional; in short: as §4
[42] = tested on: Cryptococcus neoformans; experiment: Fungicidal activity against Cryptococcus neoformans H99 measured up to 96 hrs by time-kill assay; assay type: functional, organism-based; settings: var grubii H99; in short: as §2

Cc1ccccc1C(=O)N/N=C/c1cc(Br)ccc1O
inhibition (INH) [1]: Dose-dependent effect
inhibition [2]: Dose-dependent effect
Activity [3]: Active

O=C(N/N=C/c1ccc(Br)cc1O)c1ccc(Br)cc1Br
fractional inhibitory concentration index (FICI) [4]: 0.281
MFC100 [5]: 0.06 µg/mL (≈ 0.126 µM)
MIC80 [6]: > 16 µg/mL
fractional inhibitory concentration index (FICI) [7]: 0.515
fractional inhibitory concentration index (FICI) [8]: 2
fractional inhibitory concentration index (FICI) [9]: 0.128
fractional inhibitory concentration index (FICI) [10]: 0.065
fractional inhibitory concentration index (FICI) [11]: 2
fractional inhibitory concentration index (FICI) [12]: 0.625
MIC80 [13]: > 16 µg/mL
fractional inhibitory concentration index (FICI) [14]: 2
fractional inhibitory concentration index (FICI) [15]: 0.502
fractional inhibitory concentration index (FICI) [16]: 0.124
fractional inhibitory concentration index (FICI) [17]: 2
CC50 [18]: 128 µg/mL (≈ 268 µM)
fractional inhibitory concentration index (FICI) [19]: 0.086
fractional inhibitory concentration index (FICI) [20]: 1.063
fractional inhibitory concentration index (FICI) [21]: 0.072
MIC80 [22]: 0.06 µg/mL (≈ 0.126 µM)
MIC80 [23]: 8 µg/mL (≈ 16.8 µM)
CC50 [24]: 64 µg/mL (≈ 134 µM)
MIC80 [25]: > 16 µg/mL
fractional inhibitory concentration index (FICI) [26]: 1.25
MIC80 [27]: > 16 µg/mL
fractional inhibitory concentration index (FICI) [28]: 0.508
fractional inhibitory concentration index (FICI) [29]: 0.076
fractional inhibitory concentration index (FICI) [30]: 0.484
fractional inhibitory concentration index (FICI) [31]: 0.072
selectivity ratio [32]: 2130
fractional inhibitory concentration index (FICI) [33]: 1.002
selectivity ratio [34]: 1070
fractional inhibitory concentration index (FICI) [35]: 2
fractional inhibitory concentration index (FICI) [36]: 2
fractional inhibitory concentration index (FICI) [37]: 1.016
fractional inhibitory concentration index (FICI) [38]: 0.256
fractional inhibitory concentration index (FICI) [39]: 0.252
fractional inhibitory concentration index (FICI) [40]: 2
fractional inhibitory concentration index (FICI) [41]: 2
Activity [42]: Dose-dependent effect
